Results published in ChEMBL document CHEMBL2202986, “Guaianolide sesquiterpene lactones, a source to discover agents that selectively inhibit acute myelogenous leukemia stem and progenitor cells” (J Med Chem, 2012).

Legend:
[1] = Drug degradation in HEPES buffer at pH 7.4 assessed as release of MCL up to 8 hrs; assay type: physicochemical; details: pH 7.4, 8 h
Procedure, shortened: (§1)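 A 20 μL aliquot of prodrug solution was added to 980 μL HEPES buffer (pH 7.4, or below 5.0) and incubated at 37 °C. Samples were withdrawn over time, and prodrug and released parent were quantified by HPLC (mean, SD, n = 4).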

Mus musculus [2] = test: Toxicity in BALB/c mouse assessed as pathological changes in lung at 500 mg/kg, po administered every day for 7 days by hematoxylin-eosin staining method; details: in vivo, 168 h
[3] = Mean retention time (0 to infinity) in mouse at 100 mg/kg, iv; assay type: ADME, organism-based; set-up: dose 100 mg/kg, route intravenous; details: in vivo
Procedure, shortened: (§2)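 Male Kunming mice (20 2 g), fasted 12 h before dosing with water available, given DMAMCL as an aqueous solution iv (n = 5). Blood was drawn from the orbital veins at set times. DMAMCL and MCL in plasma were measured, and parameters were derived by a noncompartmental model.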

[4] = Cytotoxicity against human leukemia stem/progenitor cells assessed as cell viability at 5 uM after 18 hrs by annexin-V labeling-based flow cytometry; assay type: functional; details: in the assay text read “leukemia cells” for “leukemia stem/progenitor cells”, read-out: Activity
Procedure, shortened: (§3)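 Primary leukemia cells from AML patient blood were treated for 18 h in serum-free IMDM, then stained with CD34-APC and CD38-PECy7 for 30 min. After washing in cold PBS, cells were labelled with Annexin-V–FITC/PI for 15 min at room temperature and read by flow cytometry. Viability of total and CD34⁺ cells was normalized to untreated controls (mean, SD).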

[5] = AUC (0 to t) in mouse at 150 mg/kg, po; assay type: ADME, organism-based; set-up: dose 150 mg/kg, route oral; details: plasma
Procedure, shortened: (§4)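 Male Kunming mice (20 2 g), fasted 12 h before dosing with water available, given DMAMCL as an aqueous solution po (n = 5). Blood was drawn from the orbital veins at set times. Plasma DMAMCL and MCL were followed, and parameters came from noncompartmental analysis.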

[6] = Toxicity in po dosed BALB/c mouse administered as single dose; assay type: organism-based; details: in vivo
Procedure, shortened: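 Oral gavage of aqueous solution at a single dose of 1000 mg/kg. Untreated and water-vehicle mice served as controls; 16 mice in total (8 male/8 female). Mice were sacrificed 1 week after dosing. Heart, liver, spleen, lung and kidney were formalin-fixed, paraffin-embedded, sectioned at 3 μm, H&E-stained, and examined for gross morphology.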

[7] = Half life in mouse at 150 mg/kg, po; assay type: ADME, organism-based; set-up: dose 150 mg/kg, route oral; details: in vivo; procedure, shortened: as §4
Mus musculus [8] = test: Toxicity in BALB/c mouse assessed as pathological changes in heart at 1000 mg/kg, po administered as single dose by hematoxylin-eosin staining method; assay type: organism-based; set-up: dose 1000 mg/kg, route oral; details: in vivo
Procedure, shortened: (§5)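 BALB/c mice (16 in total, 8 male/8 female) were given aqueous DMAMCL by gavage as a single 1000 mg/kg dose or 500 mg/kg daily for seven doses. Water-only and untreated mice served as controls. One week later, tissues were fixed in 10% neutral-buffered formalin, embedded in paraffin, cut into 3 μm sections, stained with H&E and examined microscopically.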

[9] = Drug degradation in HEPES buffer at pH <5 assessed as release of MCL; assay type: physicochemical; procedure, shortened: as §1
[10] = AUC (0 to infinity) in mouse at 150 mg/kg, po; assay type: ADME, organism-based; set-up: dose 150 mg/kg, route oral, time infinity; details: plasma; procedure, shortened: as §4
[11] = Toxicity in po dosed BALB/c mouse administered every day for 7 days; details: in vivo
[12] = Cytotoxicity against human leukemia stem/progenitor cells assessed as viable CD34+ cells at 10 uM after 18 hrs by annexin-V labeling-based flow cytometry; assay type: functional, CD34+ cell
[13] = Volume of distribution in mouse at 100 mg/kg, iv; assay type: ADME, organism-based; set-up: dose 100 mg/kg, route intravenous; details: in vivo
Procedure, shortened: (§6)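 Male Kunming mice (20 2 g) were fasted 12 h with water available. An aqueous solution was dosed po (150 mg/kg) or iv (100 mg/kg), n = 5 per route. Blood was drawn from the orbital veins at set times to measure DMAMCL and released MCL. Parameters come from a noncompartmental model and are given as mean with SD.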

[14] = Cytotoxicity against human leukemia stem/progenitor cells assessed as viable CD34+ cells at 5 uM after 18 hrs by annexin-V labeling-based flow cytometry; assay type: functional, CD34+ cell; procedure, shortened: as §3
Mus musculus [15] = test: Toxicity in BALB/c mouse assessed as pathological changes in kidney at 1000 mg/kg, po administered as single dose by hematoxylin-eosin staining method; assay type: organism-based; set-up: dose 1000 mg/kg, route oral; details: in vivo; procedure, shortened: as §5
[16] = AUC (0 to t) in mouse at 100 mg/kg, iv; assay type: ADME, organism-based; set-up: dose 100 mg/kg, route intravenous; details: plasma; procedure, shortened: as §2
Mus musculus [17] = test: Toxicity in BALB/c mouse assessed as pathological changes in liver at 1000 mg/kg, po administered as single dose by hematoxylin-eosin staining method; assay type: organism-based; set-up: dose 1000 mg/kg, route oral; details: in vivo
Procedure, shortened: (§7)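 BALB/c mice, 16 in total (8 male, 8 female). DMAMCL was given by gavage as an aqueous solution, either 1000 mg/kg once or 500 mg/kg every day for seven doses. Controls were untreated and water-vehicle mice. Mice were killed 1 week after dosing. Heart, liver, spleen, lung and kidney were fixed in 10% neutral-buffered formalin, paraffin-embedded, cut into 3 μm sections, H&E-stained and examined microscopically for gross morphology.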

[18] = Mean retention time (0 to t) in mouse at 100 mg/kg, iv; assay type: ADME, organism-based; set-up: dose 100 mg/kg, route intravenous; details: in vivo; procedure, shortened: as §2
[19] = Antitumor activity against mixed-lineage human leukemia cells xenografted in NOD/SCID mouse assessed as inhibition of cancer cell engrafting at 100 mg/kg, po qd administered every other day total of seven doses starting from 8 weeks post grafting measured on day 35; assay type: functional
HL-60 = test: Cytotoxicity against human HL60 cells after 18 hrs by annexin-V labeling-based flow cytometry; assay type: functional, cell-based; details: HL-60, 18 h
[20] = AUC (0 to infinity) in mouse at 100 mg/kg, iv; assay type: ADME, organism-based; set-up: time infinity, dose 100 mg/kg, route intravenous; details: plasma; procedure, shortened: as §2
[21] = Antitumor activity against human leukemia stem/progenitor cells xenografted in NOD/SCID mouse assessed as reduction of CD45+CD33+ cells in bone marrow at 100 mg/kg, po qd administered every other day total of seven doses starting from 8 weeks post grafting measured on day 85; assay type: functional; set-up: scale not given: the % may be the effect or the level left
Procedure, shortened: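 NOD/SCID mice, sublethally irradiated (280cGay), received primary AML M5 patient cells via tail vein in PBS 6−10 h later. From 8 weeks after engraftment, aqueous drug was given orally every other day for seven doses. Surviving mice were sacrificed on day 85 post-inoculation, and human CD45⁺CD33⁺ cells in bone marrow were measured by flow cytometry.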

Mus musculus [22] = test: Volume of distribution in mouse at 150 mg/kg, po; assay type: ADME, organism-based; set-up: dose 150 mg/kg, route oral; details: in vivo; procedure, shortened: as §6
[23] = Mean retention time (0 to infinity) in mouse at 150 mg/kg, po; assay type: ADME, organism-based; set-up: dose 150 mg/kg, route oral; details: in vivo; procedure, shortened: as §4
[24] = Cmax in mouse at 150 mg/kg, po; assay type: ADME, organism-based; set-up: dose 150 mg/kg, route oral; details: in vivo; procedure, shortened: as §4
Mus musculus [25] = test: Toxicity in BALB/c mouse assessed as pathological changes in spleen at 1000 mg/kg, po administered as single dose by hematoxylin-eosin staining method; assay type: organism-based; set-up: dose 1000 mg/kg, route oral; details: in vivo; procedure, shortened: as §7
Mus musculus [26] = test: Toxicity in BALB/c mouse assessed as pathological changes in lung at 1000 mg/kg, po administered as single dose by hematoxylin-eosin staining method; assay type: organism-based; set-up: dose 1000 mg/kg, route oral; details: in vivo; procedure, shortened: as §7
Mus musculus [27] = test: Toxicity in BALB/c mouse assessed as pathological changes in kidney at 500 mg/kg, po administered every day for 7 days by hematoxylin-eosin staining method; details: in vivo, 168 h

CC1=C2CC[C@@](C)(O)[C@@H]2[C@H]2OC(=O)[C@@H](CN(C)C)[C@@H]2CC1.Cl [DIMETHYLAMINOMICHELIOLIDE HYDROCHLORIDE]
Drug degradation [1]: Active | Activity (Mus musculus [2]): Non-toxic | MRT inf [3]: 3.52 h | viability at 5 µM [4]: 77.6% | AUC(0-t) [5]: 49600 ng·h/mL | MTD [6]: 1000 mg/kg | half-life [7]: 9.82 h | Activity (Mus musculus [8]): Non-toxic | Drug degradation [9]: Not Active | AUC(0-inf) [10]: 50300 ng·h/mL | MTD at 168 h [11]: 500 mg/kg | Activity [12]: 60.4% | Vd [13]: 88.2 L/kg | Activity [14]: 72.9% | Activity (Mus musculus [15]): Non-toxic | AUC(0-t) [16]: 43900 ng·h/mL | Activity (Mus musculus [17]): Non-toxic | MRT last [18]: 1.51 h | inhibition in vivo at 100 mg/kg [19]: 98.6% | IC50 (HL-60): 17.2 µM | AUC(0-inf) [20]: 44800 ng·h/mL | Activity [21]: 0.005% | Vd (Mus musculus [22]): 47.38 L/kg | MRT inf [23]: 9.85 h | Cmax [24]: 19000 ng/mL | Activity (Mus musculus [25]): Non-toxic | Activity (Mus musculus [26]): Non-toxic | Activity (Mus musculus [27]): Non-toxic
